Sampled rows, rich in hits. Any-hit rate of the full collection: about 3.5%.
MrgX1 ag – activates human MrgX1 receptor signaling; MrgX1-HEK293 cells, Fluo-4 calcium fluorescence, agonist mode; hits give high values; B-score at 10 µM; 310,000 compounds, 0.44% hits;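 active = calcium response B-score plate-corrected fluorescence ratio at least 3 library SD, with starting fluorescence B-score inside 5 SD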
Target sequence (Q96LB2 whole entry, looked up): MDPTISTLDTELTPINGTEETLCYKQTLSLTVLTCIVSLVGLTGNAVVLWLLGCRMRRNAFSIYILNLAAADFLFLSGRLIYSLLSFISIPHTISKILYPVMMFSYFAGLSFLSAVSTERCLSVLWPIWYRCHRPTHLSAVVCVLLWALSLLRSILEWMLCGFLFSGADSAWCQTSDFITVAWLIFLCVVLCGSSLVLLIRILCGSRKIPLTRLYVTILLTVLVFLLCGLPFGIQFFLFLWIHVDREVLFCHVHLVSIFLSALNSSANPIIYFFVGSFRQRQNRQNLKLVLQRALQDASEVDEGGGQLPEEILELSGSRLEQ
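System: HEK293 cells stably expressing human MrgX1 receptor; Dosing: test compound in the initial addition of three; Schedule: overnight plating, then 30 min 37 °C plus 30 min room-temperature dye loading; Detection: kinetic calcium dye fluorescence, Fluo-4 NW; Controls: per-plate positive and negative controls for Z′ factor.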
MrgX1 antagonist – antagonists of human MrgX1 receptor; Q96LB2; MRGX1-HEK293 calcium flux, Fluo-4, BAM8-22 antagonism; hits give low values; B-score at 10 µM; 310,000 compounds, 1.3% hits;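 active = calcium-response B-score plate-corrected more than 3 library SD below zero, starting fluorescence within 5 deviations, no agonist response on first addition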;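 also: peak minus trough fluorescence over baseline after final BAM8-22 challenge near maximal dose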
RGS4 pot – potentiators or activators of RGS4 | B-score at 10 µM | HEK293 M3R/inducible RGS4, carbachol calcium flux Fluo4; hits give low values | 310,000 compounds, 0.92% hits;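 active = B-score of the integrated calcium signal more than 4 SD below the library mean, with starting fluorescence not abnormally high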;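 also: negative B-score means reduced calcium response which marks RGS4 activation or potentiation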
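Material: M3R-expressing HEK293 line, RGS4 induced by doxycycline | Schedule: Overnight RGS4 induction, 30 min dye load 37 °C, 20 min compound RT | Measured by: Fluo4 fluorescence kinetic imaging of calcium | Read-out: Integrated calcium ratio converted to B score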
MrgX1 PAM – human MrgX1 positive allosteric modulation, primary screen; Q96LB2; MrgX1-HEK293, Fluo-4 calcium flux, FDSS; hits give high values; B-score at 10 µM; 310,000 compounds, 0.63% hits; AID 588675;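 active = plate-corrected calcium response at least 3 library SD above typical, normal starting fluorescence, not activating the receptor alone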;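 also: compound read alongside a low EC10 to EC30 dose of BAM8-22 agonist; peak minus trough fluorescence over baseline measured at the second addition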
RGS4 block – human RGS4 inhibition | HEK293 M3R/RGS4 inducible, Fluo-4 calcium flux; hits give high values; triggered by carbachol at its EC20 | P49798 | 310,000 compounds, 0.45% hits | B-score at 10 µM;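 active = B-score, a plate-corrected calcium signal, over three deviations above library mean, with baseline fluorescence within five deviations of library mean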;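 also: RGS4 expression induced by doxycycline in cells with stable M3 receptor; B-score is computed from the integrated fluorescence ratio over baseline after carbachol; higher B-score means a larger calcium signal and so more RGS4 inhibition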
Target sequence (P49798 whole entry, looked up): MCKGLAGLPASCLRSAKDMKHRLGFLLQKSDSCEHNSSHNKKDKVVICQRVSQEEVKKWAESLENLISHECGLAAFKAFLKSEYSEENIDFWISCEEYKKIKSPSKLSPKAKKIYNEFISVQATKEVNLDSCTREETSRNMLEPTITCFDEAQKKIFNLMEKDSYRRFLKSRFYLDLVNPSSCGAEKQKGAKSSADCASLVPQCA
RGS4 block valid – RGS4 inhibitor validation | shares compounds with RGS4 block | HEK293 M3R/RGS4, carbachol calcium Fluo-4 fluorescence; carbachol added at its EC20; 0 = buffer wells, 100 = carbachol control | calcium response, % at 10 µM | 1,700 compounds, 65% hits;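 active = duplicate-averaged calcium response above the buffer-only control mean plus 5 SD of those controls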;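 also: integrated fluorescence ratio F max minus min over baseline F0; higher response in RGS4-induced cells means RGS4 inhibition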
RGS4 uninduced – counter-screen for RGS4 inhibitors: effect in non-induced cells; 1,900 compounds, 20% hits; activity (percent), % at 10 µM; shares compounds with RGS4 block; HEK293 M3R non-induced, carbachol calcium Fluo-4; submaximal (EC20) carbachol stimulus; buffer wells 0%, carbachol control wells 100%; call rule not given here;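 also: RGS4 induction absent so cells express M3R without RGS4; higher means more calcium signal and flags a non-specific hit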
M3R basal Ca ctr – second RGS4 inhibitor counter-screen in uninduced cells lacking carbachol; calcium response (agonist-mode artifact), % at 10 µM; 1,900 compounds, 22% hits; AID 493001; HEK293 M3R/RGS4 non-induced, Fluo-4 calcium, no carbachol; normalised: buffer wells 0%, carbachol wells 100%; shares compounds with RGS4 block;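 active = duplicate-averaged calcium rise in uninduced cells above buffer wells' mean plus 5 SD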
Starred values were filed as active, the others as inactive; i = inactive; / = no result given.

SMILES	MrgX1 ag	MrgX1 antagonist	RGS4 pot	MrgX1 PAM	RGS4 block	RGS4 block valid	RGS4 uninduced	M3R basal Ca ctr
O=C(CCC1CCCCC1)NNC(=O)c1cnccn1	i	i	i	i	8.4*	18%*	i	i
CCOc1ccc(NS(=O)(=O)c2ccc(NS(=O)(=O)c3ccc(SC)cc3)cc2)cc1	i	-4.8*	i	i	5.2*	13%*	32%*	i
CCOC(=O)C1=NN(c2ccc(Cl)cc2)C(=O)C1	i	i	i	i	i	/	/	/
CCOC(=O)c1c(-c2ccccc2)csc1NC(=O)CSc1nc(N)cc(N)n1	i	i	i	i	5.5*	6.0%*	i	i
COc1ccc(-c2c(-c3ccc(O)cc3O)n[nH]c2C)cc1OC	i	i	i	i	i	/	/	/
Clc1ccc(C2=Nn3c(nnc3-c3n[nH]c4c3CCC4)SC2)cc1	i	i	i	i	i	i	i	i
Cc1cc(N2CCCC2)ccc1/C=C1/C(=O)N(C)C(=S)N1C	i	i	i	i	i	/	/	/
CC(=O)Nc1cc(Cl)c(N=Cc2ccc(O)cc2O)cc1Cl	i	i	i	i	8.1*	16%*	29%*	i
C=CCOc1ccc(C(=O)Nc2ccccc2C(=O)NCc2cccnc2)cc1	i	i	i	i	i	/	/	/
CCOc1ccccc1-c1noc(CCCC(=O)NC2CCCCC2)n1	i	i	i	i	i	/	/	/
O=C(/C=C/c1ccc([N+](=O)[O-])cc1)c1cccnc1	i	i	i	i	18*	39%*	52%*	i
COCCn1c(C)cc(C(=O)COC(=O)c2ccc([N+](=O)[O-])o2)c1C	i	i	i	i	i	/	/	/
CCC1(CC)NC(=O)N(CC(=O)N2CCN(S(=O)(=O)c3cccc(F)c3)CC2)C1=O	i	i	i	i	i	/	/	/
COc1ccccc1CNC(=O)COC(=O)c1c(C)nn(-c2ccccc2)c1Cl	i	i	i	i	18*	i	i	i
Cc1cccc2cc(C(c3nnnn3C(C)(C)C)N(Cc3ccco3)CC3CCCO3)c(=O)[nH]c12 (stereo unspecified)	i	i	i	i	i	i	i	i
O=C(c1cc2ccccc2cc1O)N1CCN(c2ccc([N+](=O)[O-])cc2)CC1	i	i	i	i	i	/	/	/
COc1ccc(CNC(=O)C2CCC(CNC(=O)[C@@H]3Cc4ccccc4CN3)CC2)cc1 (stereo partly specified)	i	i	i	i	i	/	/	/
Cc1cccc(NC(=O)C(=O)NCCc2c[nH]c3ccccc23)c1C	i	i	i	i	i	/	/	/
CC(C)/C=C(/C(=O)c1ccc(Cl)cc1Cl)n1cncn1	i	i	i	i	i	/	/	/
Cc1ccc(N2C(=O)[C@@H]3C(C(=O)C(c4ccccc4)c4ccccc4)=NN[C@@H]3C2=O)cc1	i	i	i	i	7.2*	29%*	102%*	i
COc1cccc(OC)c1NC(=O)c1nc2c(nnn2Cc2ccccc2Cl)c(=O)[nH]1	i	i	i	i	5.5*	14%*	i	i
COC(=O)CSC1=C(C#N)C(=O)NC(c2ccccc2)S1 (stereo unspecified)	i	i	i	i	5.1*	47%*	i	9.5%*
CCCN1C=CC(=C/C=C(\C#N)C(=O)OCC)C=C1	i	i	i	i	i	/	/	/
O=C1/C(=C\c2cccnc2)Sc2ccccc21	i	i	i	i	5.1*	32%*	36%*	39%*
CC(C)C(CCNC1CCN(C)CC1)c1ccc(Cl)cc1 (stereo unspecified)	i	i	i	i	i	/	/	/
SMILES	MrgX1 ag	MrgX1 antagonist	RGS4 pot	MrgX1 PAM	RGS4 block	RGS4 block valid	RGS4 uninduced	M3R basal Ca ctr
CCCn1c(C(CO)Nc2nc(-c3cccc(Br)c3)cs2)nc2ccccc21 (stereo unspecified)	i	i	i	i	10*	32%*	i	i
COc1ccc(CN2CCCC(C(=O)c3ccc(SC)cc3)C2)cc1Cn1cccn1 (stereo unspecified)	i	i	i	i	i	/	/	/
Cc1ccc(-c2csc(NC(=O)C3=COCCO3)n2)cc1	i	i	i	i	i	i	i	i
O=S1(=O)N[C@H](c2ccccc2)C[C@H](c2ccc(C(F)(F)F)cc2)O1	i	i	i	i	i	/	/	/
COC(=O)C1=C(CS(=O)(=O)c2ccc(C)cc2)NC(=O)NC1c1ccc(OC)c(OC)c1 (stereo unspecified)	i	i	i	i	i	i	i	i
O=C(Nc1ccccc1)C(Cl)C(=O)c1ccccc1 (stereo unspecified)	i	i	i	i	9.1*	30%*	38%*	i
CCCN(Cc1ccc(N(C)C)cc1)CC1CC1	i	i	i	i	i	/	/	/
COC(=O)c1sccc1S(=O)(=O)N1CCCC(N(C)CCc2ccccn2)C1 (stereo unspecified)	i	i	i	i	i	/	/	/
COc1cc(C2C(C#N)=C(N)Oc3c2c(-c2ccccc2)nn3-c2ccccc2)cc(OC)c1OC (stereo unspecified)	i	i	i	i	i	/	i	i
O=C1NN(c2ccccc2)C(=O)/C1=C\c1coc2ccc(O)cc2c1=O	27*	i	i	i	7.9*	30%*	i	i
COc1ccc(-c2csc(NC3OC(=O)c4c3ccc(OC)c4OC)n2)cc1OC (stereo unspecified)	i	i	i	i	11*	44%*	i	i
CCOC(=O)C1CCN(C(C(=O)NC2CCCC2)c2ccc(C)cc2)CC1 (stereo unspecified)	i	i	i	i	5.3*	21%*	i	i
CCN(CC)CCC#CC1(O)c2ccccc2-c2ccccc21	i	i	i	i	i	/	/	/
Cn1c(=O)c2c(-c3ccccc3)n(-n3cnnc3)cc2n(C)c1=O	i	i	i	i	5.4*	11%*	i	i
CCOc1cccc(-c2c(C(=O)N/N=C/c3ccsc3)nnn2-c2nonc2N)c1	i	i	i	i	i	/	i	i

Compound activity deposited in PubChem BioAssay by Johns Hopkins Ion Channel Center.
